Reference: ChEMBL document CHEMBL1125795, “Substrate analogue renin inhibitors containing replacements of histidine in P2 or isosteres of the amide bond between P3 and P2 sites” (J Med Chem, 1991)
pIC50: −log10 of the molar value. Starred links: 1 amine or outer side, 2 acyl side, 3 side chain; linkers in the order of their positions; H or OH if unused. Non-standard residues stand in square brackets, D forms with d. Residues, ends and D or L forms follow the SMILES beside them. *: point of attachment. X1 = CC(C)C[C@H](N[*:1])[C@@H](O)C[C@H](C(=O)[*:2])C(C)C; Boc = CC(C)(C)OC(=O)*

Legend:
[1] = target: Pepsin A (Sus scrofa, UniProt P00791); assay: In vitro inhibitory activity against porcine Pepsin.
Outline: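 Porcine pepsin (20 units) digesting hemoglobin at pH 1.8, 10 min, 35.5 °C. Released TCA-soluble peptides measured at 280 nm; IC50 is the concentration halving peptide liberation.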

[2] = target: T1, Cathepsin D (Bos taurus, UniProt P80209); assay: In vitro inhibitory activity against bovine Cathepsin D
T1 sequence (P80209 whole entry): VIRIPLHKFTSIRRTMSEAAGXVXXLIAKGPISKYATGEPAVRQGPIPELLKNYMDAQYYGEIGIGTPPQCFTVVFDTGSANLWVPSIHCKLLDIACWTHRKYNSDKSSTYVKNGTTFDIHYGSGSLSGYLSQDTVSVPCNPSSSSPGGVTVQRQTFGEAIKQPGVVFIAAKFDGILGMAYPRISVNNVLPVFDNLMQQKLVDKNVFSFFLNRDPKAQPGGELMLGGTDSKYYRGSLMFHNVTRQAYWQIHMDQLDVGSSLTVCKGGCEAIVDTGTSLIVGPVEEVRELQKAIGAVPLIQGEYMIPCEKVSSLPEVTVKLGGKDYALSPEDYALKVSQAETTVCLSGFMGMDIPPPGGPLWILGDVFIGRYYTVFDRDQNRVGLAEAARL
Outline: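 Bovine cathepsin D (100 munits) acting on hemoglobin at pH 3.2, 20 min, 37 °C. TCA-soluble peptides released were read by absorbance at 280 nm; IC50 taken as the concentration giving 50% inhibition of peptide liberation.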

[3] = target: T2, Renin (Homo sapiens, UniProt P00797); assay: In vitro for inhibitory activity against human renin
T2 sequence (P00797 whole entry): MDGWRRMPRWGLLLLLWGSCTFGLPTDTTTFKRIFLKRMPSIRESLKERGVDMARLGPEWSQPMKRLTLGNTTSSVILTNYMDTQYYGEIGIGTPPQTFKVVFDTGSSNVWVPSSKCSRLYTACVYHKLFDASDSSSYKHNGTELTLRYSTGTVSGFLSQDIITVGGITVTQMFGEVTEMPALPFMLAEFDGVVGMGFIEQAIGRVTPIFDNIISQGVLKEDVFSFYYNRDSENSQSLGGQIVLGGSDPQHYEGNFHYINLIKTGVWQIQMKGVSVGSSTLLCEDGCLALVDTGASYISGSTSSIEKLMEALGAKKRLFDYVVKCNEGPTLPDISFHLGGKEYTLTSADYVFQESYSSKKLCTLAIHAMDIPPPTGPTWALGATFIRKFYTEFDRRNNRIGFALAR
Outline: (§1)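 Endogenous renin and angiotensinogen in human EDTA plasma; incubation mixture of 76 mM maleate pH 5.5, 7.2 mM EDTA, 1% DMSO, 8.3 mM 8-hydroxyquinoline; 2 h at 37 °C, then on ice; angiotensin I measured by radioimmunoassay. At least three inhibitor concentrations bracketing the IC50; IC50 calculated from percent inhibition.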

[4] = Plasma renin activity change in salt depleted cynomolgus monkeys.; type: functional, Cercopithecidae
Outline: (§2)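 Cynomolgus monkeys salt-depleted with furosemide 2 mg/kg im daily from 4 days before the experiment; haloperidol 0.3 mg/kg im for sedation on the test day. Conscious chair-restrained animals; systolic pressure by tail-cuff every 5 min, stabilized before dosing. Single oral 30 mg/kg dose, n = 4; PRA from blood samples. Change from T = 0 baseline, mean ± SE.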

[5] = Plasma renin activity change in salt depleted cynomolgus monkeys after 180 minutes, administration of the compound.; type: functional, Cercopithecidae; outline: as §2
[6] = Partition coefficient (logP); type: physicochemical; settings: octanol/water
Outline: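 Octanol/water partition coefficient measured at pH 7.4.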

[7] = target: T2, Renin; assay: Compound was tested in vitro for inhibitory activity against human renin; outline: as §1
[8] = Systolic blood pressure change in salt depleted cynomolgus monkeys.; type: functional, Cercopithecidae; outline: as §2
[9] = Duration of Systolic blood pressure decrease in salt depleted cynomolgus monkeys.; type: functional, Cercopithecidae; outline: as §2
[10] = target: T2, Renin; assay: The compound was tested in vitro for inhibitory activity against human renin; outline: as §1

Chain of Pepsin A (P00791 whole entry): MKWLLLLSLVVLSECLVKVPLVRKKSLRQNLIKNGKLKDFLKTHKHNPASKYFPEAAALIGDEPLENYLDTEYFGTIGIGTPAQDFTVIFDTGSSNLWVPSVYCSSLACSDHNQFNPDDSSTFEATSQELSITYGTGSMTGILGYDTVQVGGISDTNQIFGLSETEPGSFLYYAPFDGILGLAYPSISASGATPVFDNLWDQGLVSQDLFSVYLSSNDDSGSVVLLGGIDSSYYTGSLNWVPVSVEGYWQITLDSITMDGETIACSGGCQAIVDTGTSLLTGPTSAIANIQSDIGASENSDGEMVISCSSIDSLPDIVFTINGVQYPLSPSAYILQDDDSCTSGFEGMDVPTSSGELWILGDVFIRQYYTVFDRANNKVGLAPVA

SMILES | pIC50 [1] | pIC50 [2] | pIC50 [3] | other results
CC[C@H](C)[C@H](NC(=O)C[C@H](O)[C@H](CC1CCCCC1)NC(=O)CSC[C@@H](O)[C@H](Cc1ccccc1)NC(=O)OC(C)(C)C)C(=O)NCc1cnc(C)nc1N | < 4.00 | 4.14 | 8.26 | 
CC[C@H](C)[C@H](NC(=O)C[C@H](O)[C@H](CC1CCCCC1)NC(=O)C[S+]([O-])CC(=O)[C@H](Cc1ccccc1)NC(=O)OC(C)(C)C)C(=O)NCc1cnc(C)nc1N (stereo partly drawn) | < 5.00 | < 5.00 | 7.15 | 
CC[C@H](C)[C@H](NC(=O)C[C@H](O)[C@H](CC1CCCCC1)NC(=O)CSC[C@H](O)[C@H](Cc1ccccc1)NC(=O)OC(C)(C)C)C(=O)NCc1cnc(C)nc1N | < 4.00 | < 4.00 | 8.20 | 
CC[C@H](C)[C@H](NC(=O)C[C@H](O)[C@H](CC1CCCCC1)NC(=O)CCNC(=O)[C@H](Cc1ccccc1)NC(=O)CCCCCN)C(=O)NCc1cnc(C)nc1N | < 5.00 | < 5.00 | 8.35 | 
CC[C@H](C)[C@H](NC(=O)C[C@H](O)[C@H](CC1CCCCC1)NC(=O)CCNC(=O)[C@@H](Cc1ccccc1)NC(=O)CC(C)(C)N)C(=O)NCc1cnc(C)nc1N | < 5.00 | < 5.00 | 8.74 | 
CC[C@H](C)[C@H](NC(=O)C[C@H](O)[C@@H](CC1CCCCC1)NC(=O)CCCNC(=O)[C@@H](Cc1ccccc1)NC(=O)OC(C)(C)C)C(=O)NCc1cnc(C)nc1N | < 5.00 | 5.49 | 7.55 | 
CC[C@H](C)[C@H](NC(=O)C[C@H](O)[C@H](CC1CCCCC1)NC(=O)CCNC(=O)[C@@H](Cc1ccccc1)NC(=O)N1CCC(C(=O)O)CC1)C(=O)NCc1cnc(C)nc1N | < 5.00 | < 5.00 | 8.94 | 
CC[C@H](C)[C@H](NC(=O)C[C@H](O)[C@H](Cc1ccccc1)NC(=O)[C@H](Cc1c[nH]cn1)NC(=O)[C@H](Cc1ccccc1)NC(=O)OC(C)(C)C)C(=O)NCc1cccnc1 | < 5.00 | 5.24 | 8.54 | 
CC[C@H](C)[C@H](NC(=O)C[C@H](O)[C@H](CC1CCCCC1)NC(=O)CC[C@H](O)[C@H](Cc1ccccc1)NC(=O)OC(C)(C)C)C(=O)NCc1cnc(C)nc1N | < 5.00 | < 5.00 | 8.38 | 
CC[C@H](C)[C@H](NC(=O)C[C@H](O)[C@H](CC1CCCCC1)NC(=O)CCC(=O)[C@H](Cc1ccccc1)NC(=O)OC(C)(C)C)C(=O)NCc1cnc(C)nc1N | < 5.00 | < 5.00 | 8.07 | 
CC[C@H](C)[C@H](NC(=O)C[C@H](O)[C@H](CC1CCCCC1)NC(=O)CCNC(=O)[C@H](Cc1ccccc1)NC(=O)CCC[N+](C)(C)C)C(=O)NCc1cnc(C)nc1N.[Cl-] | < 5.00 | < 5.00 | 8.10 | Change [4]: -83.2%; Change [5]: -78.3%; logP [6]: 1.53; Change [8]: -10.6%; Duration [9]: > 130 min
CC[C@H](C)[C@H](NC(=O)C[C@H](O)[C@H](CC1CCCCC1)NC(=O)CCNC(=O)[C@H](Cc1ccccc1)NC(=O)N1CCC(NC(=O)OC(C)(C)C)CC1)C(=O)NCc1cnc(C)nc1N | < 5.00 | 5.23 | 9.19 | 
CC[C@H](C)[C@H](NC(=O)C[C@H](O)[C@H](CC1CCCCC1)NC(=O)CCNC(=O)[C@H](Cc1ccccc1)NC(=O)N1CCC(N)CC1)C(=O)NCc1cnc(C)nc1N.Cl.Cl | < 5.00 | 5.07 | 9.12 | Change [4]: -90.5%; Change [5]: -89.3%; logP [6]: 1.83; Change [8]: -24.7%; Duration [9]: >180 min
CC[C@H](C)[C@H](NC(=O)C[C@H](O)[C@H](CC1CCCCC1)NC(=O)CCNC(=O)[C@@H](N)Cc1ccccc1)C(=O)NCc1cnc(C)nc1N | < 5.00 | < 5.00 | 7.71 | 
CC[C@H](C)[C@H](NC(=O)[C@@H](C[C@H](O)[C@H](CC(C)C)NC(=O)[C@H](Cc1c[nH]cn1)NC(=O)[C@H](Cc1ccccc1)NC(=O)OC(C)(C)C)C(C)C)C(=O)N[C@@H](Cc1c[nH]cn1)C(=O)O (Boc-FH[X1]IH-OH) |  |  |  | pIC50 [10]: 8.62

The next lines start with results.

pIC50 [1] | pIC50 [2] | pIC50 [3] | SMILES | other results
6.02 | 7.55 | 9.28 | CC[C@H](C)[C@H](NC(=O)C[C@H](O)[C@H](CC1CCCCC1)NC(=O)[C@H](C)NC(=O)[C@H](Cc1ccccc1)NC(=O)OC(C)(C)C)C(=O)NCc1cnc(C)nc1N | 
5.85 | 5.41 | 8.27 | CC[C@H](C)[C@H](NC(=O)[C@@H](C[C@H](O)[C@H](CC(C)C)NC(=O)CNC(=O)[C@H](Cc1ccccc1)NC(=O)OC(C)(C)C)C(C)C)C(=O)NCc1cnc(C)nc1N | 
4.41 | 4.89 | 8.60 | CC[C@H](C)[C@H](NC(=O)C[C@H](O)[C@@H](CC1CCCCC1)NC(=O)CNC(=O)[C@@H](Cc1ccccc1)NC(=O)OC(C)(C)C)C(=O)NCc1cnc(C)nc1N | 
< 5.00 | < 5.00 | 6.62 | CC[C@H](C)[C@H](NC(=O)C[C@H](O)[C@H](CC1CCCCC1)NC(=O)CS(=O)(=O)CC(=O)[C@H](Cc1ccccc1)NC(=O)OC(C)(C)C)C(=O)NCc1cnc(C)nc1N | 
4.40 | 5.19 | 8.55 | CC[C@H](C)[C@H](NC(=O)C[C@H](O)[C@@H](CC1CCCCC1)NC(=O)CNC(=O)[C@@H](Cc1ccccc1)NC(=O)OC(C)(C)C)C(=O)NCc1cccnc1 | 
4.73 | 5.10 | 8.82 | CC[C@H](C)[C@H](NC(=O)C[C@H](O)[C@@H](CC1CCCCC1)NC(=O)CCNC(=O)[C@@H](Cc1ccccc1)NC(=O)OC(C)(C)C)C(=O)NCc1cnc(C)nc1N | Change [4]: -25.1%; Change [5]: -21.6%; logP [6]: 2.88
< 5.00 | < 5.00 | 9.55 | CC[C@H](C)[C@H](NC(=O)C[C@H](O)[C@H](CC1CCCCC1)NC(=O)CCNC(=O)[C@H](Cc1ccccc1)NC(=O)N1CCOCC1)C(=O)NCc1cnc(C)nc1N | 
< 5.00 | 5.00 | 9.24 | CC[C@H](C)[C@H](NC(=O)C[C@H](O)[C@H](CC1CCCCC1)NC(=O)CCNC(=O)[C@H](Cc1ccccc1)NC(=O)N1CCC(N(C)C)CC1)C(=O)NCc1cnc(C)nc1N | 
6.08 | 5.33 | 8.39 | CC[C@H](C)[C@H](NC(=O)[C@@H](C[C@H](O)[C@H](CC(C)C)NC(=O)CCNC(=O)[C@H](Cc1ccccc1)NC(=O)OC(C)(C)C)C(C)C)C(=O)NCc1cnc(C)nc1N | 
4.92 | 5.10 |  | CC[C@H](C)[C@H](NC(=O)[C@@H](C[C@H](O)[C@H](CC(C)C)NC(=O)CCC(=O)[C@H](Cc1ccccc1)NC(=O)OC(C)(C)C)C(C)C)C(=O)NCc1cnc(C)nc1N | pIC50 [7]: 8.29
5.00 | < 5.00 | 8.92 | CC[C@H](C)[C@H](NC(=O)C[C@H](O)[C@H](CC1CCCCC1)NC(=O)CC[C@@H](O)[C@H](Cc1ccccc1)NC(=O)OC(C)(C)C)C(=O)NCc1cnc(C)nc1N | 
5.22 | 5.06 | 8.27 | CC[C@H](C)[C@H](NC(=O)[C@@H](C[C@H](O)[C@H](CC(C)C)NC(=O)CSCC(=O)[C@H](Cc1ccccc1)NC(=O)OC(C)(C)C)C(C)C)C(=O)NCc1cnc(C)nc1N | 
4.28 | 4.55 |  | CC[C@H](C)[C@H](NC(=O)C[C@H](O)[C@H](CC1CCCCC1)NC(=O)CSCC(=O)[C@H](Cc1ccccc1)NC(=O)OC(C)(C)C)C(=O)NCc1cnc(C)nc1N | pIC50 [7]: 8.68
5.38 | 5.50 | 9.39 | CCOC(=O)C1CCN(C(=O)N[C@@H](Cc2ccccc2)C(=O)NCCC(=O)N[C@@H](CC2CCCCC2)[C@@H](O)CC(=O)N[C@H](C(=O)NCc2cnc(C)nc2N)[C@@H](C)CC)CC1 | 
